Results collected from several papers.
Lines come from different studies, so protocols differ.
Target: Protein-tyrosine kinase 6 (PTK6, Homo sapiens, UniProt Q13882)

For `COc1cc(-c2cn(C3CCc4ccccc4N(CC(F)(F)F)C3=O)nn2)ccc1-n1ccc(C)n1` (centres unmarked), the remaining binding was 100% (cell-free assay; competition with immobilised ligand; 1 µM).
For `C[C@@H](c1ccc(-n2cnc3c(N)ncnc32)cc1)N1CCc2nn(C)c(Cc3ccccc3)c2C1=O`, the remaining binding was 62% (binding; competition with immobilised ligand; 0.1 µM).
`O=C(Nc1c[nH]nc1C(=O)NC1CCNCC1)c1cc(F)cc(F)c1` has a remaining binding of 100% (binding; competition with immobilised ligand; 1 µM).
`c1cncc(-c2cccc(Nc3nccc(NC4CCCCC4)n3)c2)c1` gave a remaining binding of 80% (binding; competition with immobilised ligand; 10 µM).
For `C[C@H]1CCN(c2nccc(-c3cnn4ncccc34)n2)C1`, the remaining binding was 100% (binding; 1 µM).
`COc1cnc(Nc2cccc(S(N)(=O)=O)c2)nc1N1CCN(c2ccccc2)C(=O)C1` has a remaining binding of 100% (binding; competition with immobilised ligand; 1 µM).
With `CN(C)c1nccc(-c2cnn3ncccc23)n1` the remaining binding was 100% (binding; 1 µM).
With `O=C(c1ccc(Nc2nccc(-c3cc4ccccc4s3)n2)cc1)N1CCC(N2CCCC2)CC1` the remaining binding was 65% (binding; competition with immobilised ligand; 1 µM).
`COc1cc(-c2cn(C3CCc4c(F)cccc4N(CC(F)(F)F)C3=O)nn2)ccc1-n1cnc(C)c1` (centres unmarked) has a remaining binding of 100% (cell-free assay; competition with immobilised ligand; 1 µM).
The remaining binding of `CN(C)c1ncc(F)c(-c2cnn3ncccc23)n1` is reported as 99% (binding; 1 µM).
`CCc1ccccc1C(=O)Nc1n[nH]c2c(C)c(F)c(C3C(C#N)=C(C)N(C)C(C)=C3C#N)cc12` has a remaining binding of 100% (cell-free assay; competition with immobilised ligand; 1 µM).
`CC1CCCN1c1nccc(-c2cnn3ncccc23)n1` (centres unmarked) gave a remaining binding of 89% (binding; 1 µM).
`O=C(NCCCN1CCOCC1)c1ccc(Nc2ncc(Cl)c(-c3ccc(Cl)s3)n2)cc1` gave a remaining binding of 100% (binding; competition with immobilised ligand; 1 µM).
`CN(CCCC(F)(F)F)c1nccc(-c2cnn3ncccc23)n1` has a remaining binding of 97% (binding; 1 µM).
With `Cc1c(NC(=O)c2cc(C(N)=O)nc3cc(F)ccc23)c(C(F)(F)F)nn1Cc1ccc(C#N)cc1` the remaining binding was 100% (cell-free assay; competition with immobilised ligand; 1 µM).
`CN(C)c1nccc(-c2cnc3ncccn23)n1` has a remaining binding of 92% (binding; 1 µM).
`CN(C)c1ncnc(-c2ccc3nc(Nc4cc(CN5CCN(C(=O)CC(F)(F)F)CC5)ccn4)[nH]c3c2)c1Cl` gave a remaining binding of 86% (cell-free assay; competition with immobilised ligand; 1 µM).
`Nc1ncc2c(n1)-c1c([nH]c3ccc(C#CC4CC4)cc13)CCCC2` gave a remaining binding of 97% (binding; competition with immobilised ligand; 1 µM).
For `C[C@H](c1ccc(F)cc1)N(Cc1cccc(C(=O)O)c1)C(=O)c1cnc2ccccc2c1`, the remaining binding was 83% (cell-free assay; competition with immobilised ligand; 1 µM).
`Cc1cnc(Nc2ccc(C(=O)N3CCC(N4CCCC4)CC3)cc2)nc1-c1cc2ccccc2s1` has a remaining binding of 26% (binding; competition with immobilised ligand; 1 µM).
